Experimental data published in ChEMBL document CHEMBL4312019, “Design, synthesis, and evaluation of compounds capable of reducing Pseudomonas aeruginosa virulence” (Eur J Med Chem, 2020).
Activity calls are given as the source filed them. The rule behind the calls is not given here.

What was measured:
Pseudomonas aeruginosa [1] = assay: Inhibition of pyoverdin production in Pseudomonas aeruginosa at 10 uM relative to control; type: functional
[2] = target: Voltage-gated inwardly rectifying potassium channel KCNH2 (Homo sapiens, UniProt Q12809); assay: Inhibition of human ERG
Sequence of Voltage-gated inwardly rectifying potassium channel KCNH2 (Q12809 whole entry): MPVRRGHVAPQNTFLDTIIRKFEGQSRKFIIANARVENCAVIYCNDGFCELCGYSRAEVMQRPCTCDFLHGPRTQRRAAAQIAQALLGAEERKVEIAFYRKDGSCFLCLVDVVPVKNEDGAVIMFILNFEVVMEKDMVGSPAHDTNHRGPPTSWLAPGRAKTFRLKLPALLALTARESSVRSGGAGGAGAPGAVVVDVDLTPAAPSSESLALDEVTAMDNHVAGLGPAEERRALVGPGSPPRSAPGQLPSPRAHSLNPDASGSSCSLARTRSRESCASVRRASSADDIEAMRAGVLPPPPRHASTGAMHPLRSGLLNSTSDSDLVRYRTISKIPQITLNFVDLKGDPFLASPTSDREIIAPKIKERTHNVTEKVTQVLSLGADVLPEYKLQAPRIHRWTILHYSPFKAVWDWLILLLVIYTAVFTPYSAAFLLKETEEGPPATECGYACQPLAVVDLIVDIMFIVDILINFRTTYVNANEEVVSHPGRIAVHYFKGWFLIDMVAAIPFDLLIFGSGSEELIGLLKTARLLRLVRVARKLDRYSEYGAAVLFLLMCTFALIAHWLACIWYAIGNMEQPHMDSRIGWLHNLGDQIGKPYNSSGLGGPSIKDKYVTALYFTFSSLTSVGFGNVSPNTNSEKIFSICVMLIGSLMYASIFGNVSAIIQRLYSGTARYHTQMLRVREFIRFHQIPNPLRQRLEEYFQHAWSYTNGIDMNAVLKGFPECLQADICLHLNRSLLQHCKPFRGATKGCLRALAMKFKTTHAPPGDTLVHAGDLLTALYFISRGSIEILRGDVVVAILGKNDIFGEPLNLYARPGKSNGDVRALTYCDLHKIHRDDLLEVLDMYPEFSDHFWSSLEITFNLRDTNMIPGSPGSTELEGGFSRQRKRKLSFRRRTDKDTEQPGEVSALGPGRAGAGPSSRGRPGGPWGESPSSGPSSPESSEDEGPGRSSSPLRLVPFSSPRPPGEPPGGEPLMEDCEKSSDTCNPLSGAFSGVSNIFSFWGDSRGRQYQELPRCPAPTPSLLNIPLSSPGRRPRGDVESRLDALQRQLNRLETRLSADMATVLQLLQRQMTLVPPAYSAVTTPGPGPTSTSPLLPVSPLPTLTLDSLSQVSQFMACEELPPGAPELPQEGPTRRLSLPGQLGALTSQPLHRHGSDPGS

Pseudomonas aeruginosa [3] = assay: Inhibition of pyocyanin production in Pseudomonas aeruginosa at 1 uM relative to control; type: functional
Pseudomonas aeruginosa [4] = assay: Inhibition of biofilm formation in Pseudomonas aeruginosa PAO1 at 10 uM incubated for 10 hrs by crystal violet staining based microtiter plate method relative to control; type: functional; settings: PAO1, 10 h
In short: (§1)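 PAO1 or PA14 grown at 37 °C with 10 µM compound or vehicle. Expressed as percent biofilm biomass versus vehicle-treated control; mean ± SEM.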

Pseudomonas aeruginosa [5] = assay: Inhibition of biofilm formation in Pseudomonas aeruginosa PA14 at 10 uM incubated for 10 hrs by crystal violet staining based microtiter plate method relative to control; type: functional; settings: PA14, 10 h; in short: as §1
[6] = target: T1, Transcriptional regulator MvfR (Pseudomonas aeruginosa PA14) (UniProt A0A072ZLE6); assay: Inhibition of Pseudomonas aeruginosa PAO1 PqsR assessed as increase in pyocyanin production level at 10 uM measured after 10 mins by spectrometry based analysis relative to control
T1 sequence (whole entry): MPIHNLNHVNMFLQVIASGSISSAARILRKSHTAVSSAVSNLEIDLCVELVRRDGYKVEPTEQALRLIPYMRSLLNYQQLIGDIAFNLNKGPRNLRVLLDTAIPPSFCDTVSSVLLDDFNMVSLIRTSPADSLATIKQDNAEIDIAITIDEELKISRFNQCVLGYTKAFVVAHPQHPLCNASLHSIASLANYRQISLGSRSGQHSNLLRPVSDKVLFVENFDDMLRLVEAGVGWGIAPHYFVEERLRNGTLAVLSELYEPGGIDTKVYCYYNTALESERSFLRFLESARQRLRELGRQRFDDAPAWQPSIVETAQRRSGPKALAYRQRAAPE
In short: (§2)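 PAO1 cultured with or without 10 µM compound. Pyocyanin quantified by a spectrometry-based method and expressed as percent of vehicle-treated control. Mean ± SEM of at least 32 replicates.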

Pseudomonas aeruginosa [7] = assay: Inhibition of biofilm formation in Pseudomonas aeruginosa PAO1 at 10 uM incubated for 10 hrs by crystal violet staining based microtiter plate method; type: functional, organism-based; in short: as §1
Pseudomonas aeruginosa [8] = assay: Inhibition of biofilm formation in Pseudomonas aeruginosa PA14 at 10 uM incubated for 10 hrs by crystal violet staining based microtiter plate method; type: functional, organism-based; in short: as §1
[9] = target: T1, Transcriptional regulator MvfR (Pseudomonas aeruginosa PA14); assay: Inhibition of Pseudomonas aeruginosa PAO1 PqsR assessed as reduction in pyocyanin production level at 10 uM measured after 10 mins by spectrometry based analysis; in short: as §2
[10] = target: T1, Transcriptional regulator MvfR (Pseudomonas aeruginosa PA14); assay: Inhibition of Pseudomonas aeruginosa PqsR at 5 uM relative to control
Pseudomonas aeruginosa [11] = assay: Inhibition of pyocyanin production in Pseudomonas aeruginosa at 50 uM relative to control; type: functional
Pseudomonas aeruginosa [12] = assay: Inhibition of biofilm formation in Pseudomonas aeruginosa at 50 uM relative to control; type: functional
[13] = target: Transcriptional activator protein LasR (Pseudomonas aeruginosa (strain ATCC 15692 / PAO1 / 1C / PRS 101 / LMG12228)) (UniProt P25084); assay: Inhibition of Pseudomonas aeruginosa PAO1 LasR transfected with lasB-GFP at 10 uM measured after 12 hrs by fluorescence based microtiter plate reader method
Sequence of Transcriptional activator protein LasR (Pseudomonas aeruginosa (strain ATCC 15692 / PAO1 / 1C / PRS 101 / LMG12228)) (P25084 whole entry): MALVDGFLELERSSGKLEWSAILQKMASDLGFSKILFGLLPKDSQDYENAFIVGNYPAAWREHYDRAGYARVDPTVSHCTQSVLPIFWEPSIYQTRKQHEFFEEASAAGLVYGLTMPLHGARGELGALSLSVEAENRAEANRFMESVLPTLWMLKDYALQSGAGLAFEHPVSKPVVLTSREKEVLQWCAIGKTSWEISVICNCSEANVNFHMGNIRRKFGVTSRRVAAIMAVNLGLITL
In short: (§3)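 GFP reporter strains (PqsR: PA14 pAW1::GFP; LasR: PAO1 lasB::GFP) grown 12 h in LB broth with 5% BSA, with or without 10 µM compound.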

[14] = target: T1, Transcriptional regulator MvfR (Pseudomonas aeruginosa PA14); assay: Inhibition of Pseudomonas aeruginosa PA14 PqsR transfected with pAW1-GFP at 10 uM measured after 12 hrs by fluorescence based microtiter plate reader method; in short: as §3
[15] = Inhibition of quorum sensing system in Pseudomonas aeruginosa assessed as reduction of rhamnolipids level at 10 uM measured after 24 hrs by methylene-blue based assay relative to control
In short: (§4)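 P. aeruginosa grown 24 h with or without 10 µM compound. Rhamnolipids quantified by methylene-blue assay against a six-point standard curve of commercial rhamnolipids.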

Pseudomonas aeruginosa [16] = assay: Inhibition of pyocyanin production in Pseudomonas aeruginosa at 100 uM relative to control; type: functional
[17] = Inhibition of quorum sensing system in Pseudomonas aeruginosa assessed as reduction of rhamnolipids level at 10 uM measured after 24 hrs by methylene-blue based assay; in short: as §4

Compound	IC50 [2] [µM]	inhibition at 10 µM (Pseudomonas aeruginosa [4]) [%]	inhibition at 10 µM (Pseudomonas aeruginosa [5]) [%]	other results
O=C1C=C(Br)/C(=C/Br)O1	–	–	–	inhibition at 10 µM (Pseudomonas aeruginosa [1]): > 90%
O=C(CSc1nc2cc([N+](=O)[O-])ccc2[nH]1)Nc1ccc(Oc2ccccc2)cc1	8.24	–	–	inhibition at 1 µM (Pseudomonas aeruginosa [3]): 95%
Cc1ccc(N(C)C(=O)c2ccc3c(c2)CC(c2ccc(Cl)cc2)OC3=O)cc1C (stereo not drawn)	2.92	40 to 60	40 to 60	–
O=C(CCCS(=O)(=O)c1ccccc1)Nc1cc[nH]c(=O)n1	67.8	40 to 60	40 to 60	inhibition [6]: 20 to 90%
CCCCOc1cc(Cl)cc(OCCCC)c1/N=N/c1c(O)ccc2ccccc12	–	–	–	inhibition (Pseudomonas aeruginosa [7]): inactive; inhibition (Pseudomonas aeruginosa [8]): inactive; inhibition [9]: inactive
CCCCCCCc1[nH]c2ccc([N+](=O)[O-])cc2c(=O)c1CO	–	40 to 60	40 to 60	inhibition [10]: 100%
O=C(Cc1ccc(Br)cc1)N[C@H]1CCOC1=O	–	–	–	inhibition at 50 µM (Pseudomonas aeruginosa [11]): 10 to 30%; inhibition at 50 µM (Pseudomonas aeruginosa [12]): 40%
O=C(CCCS(=O)(=O)c1ccccc1)Nc1nc(=O)[nH]cc1F	40.5	40 to 60	40 to 60	inhibition [6]: 20 to 90%; inhibition [13]: inactive; inhibition [14]: inactive
Cc1ccc(NC(=O)c2ccc3c(c2)CC(c2ccc(Cl)cc2)OC3=O)cc1C (stereo not drawn)	6.77	40 to 60	40 to 60	–
CCCCOc1ccc(Cl)c(OCCCC)c1/N=N/c1c(O)ccc2ccccc12	0.38	–	–	inhibition (Pseudomonas aeruginosa [7]): inactive; inhibition (Pseudomonas aeruginosa [8]): inactive; inhibition [9]: inactive
O=C(CCNC(=O)c1cccc([N+](=O)[O-])c1)Nc1nc(=O)[nH]cc1F	356	40 to 60	40 to 60	inhibition [6]: 20 to 90%; inhibition [13]: inactive; inhibition [14]: Active
O=C(CCCS(=O)(=O)c1ccccc1)NC1CCOC1=O (stereo not drawn)	109	40 to 60	40 to 60	inhibition [15]: 30 to 50%
O=C(CCNC(=O)c1cccc([N+](=O)[O-])c1)NC1CCOC1=O (stereo not drawn)	904	40 to 60	40 to 60	inhibition [15]: 30 to 50%
CCCCCCCCCNC(=O)CC(=O)c1ccccc1	–	–	–	inhibition at 100 µM (Pseudomonas aeruginosa [16]): 90%
O=C(c1cn(CCCNCc2ccc(Oc3ccc(Cl)cc3)cc2)nn1)N1CCOCC1	0.678	40 to 60	40 to 60	inhibition [17]: inactive
O=C(CCCC(=O)c1cccc([N+](=O)[O-])c1)NC1CCCC1	20.4	40 to 60	40 to 60	inhibition [15]: 30 to 50%
CCCCOc1cc(Cl)c(/N=N/c2c(O)ccc3ccccc23)c(OCCCC)c1	0.4	–	–	inhibition (Pseudomonas aeruginosa [7]): inactive; inhibition (Pseudomonas aeruginosa [8]): inactive; inhibition [9]: inactive
